The values that follow come from ChEMBL document CHEMBL1157708, “Design, synthesis and primary activity assay of bi- or tri-peptide analogues with the scaffold l-arginine as amino-peptidase N/CD13 inhibitors” (Bioorg Med Chem, 2010).

One test addresses T1, Aminopeptidase N (Sus scrofa, UniProt P15145).
T1 sequence (P15145 whole entry): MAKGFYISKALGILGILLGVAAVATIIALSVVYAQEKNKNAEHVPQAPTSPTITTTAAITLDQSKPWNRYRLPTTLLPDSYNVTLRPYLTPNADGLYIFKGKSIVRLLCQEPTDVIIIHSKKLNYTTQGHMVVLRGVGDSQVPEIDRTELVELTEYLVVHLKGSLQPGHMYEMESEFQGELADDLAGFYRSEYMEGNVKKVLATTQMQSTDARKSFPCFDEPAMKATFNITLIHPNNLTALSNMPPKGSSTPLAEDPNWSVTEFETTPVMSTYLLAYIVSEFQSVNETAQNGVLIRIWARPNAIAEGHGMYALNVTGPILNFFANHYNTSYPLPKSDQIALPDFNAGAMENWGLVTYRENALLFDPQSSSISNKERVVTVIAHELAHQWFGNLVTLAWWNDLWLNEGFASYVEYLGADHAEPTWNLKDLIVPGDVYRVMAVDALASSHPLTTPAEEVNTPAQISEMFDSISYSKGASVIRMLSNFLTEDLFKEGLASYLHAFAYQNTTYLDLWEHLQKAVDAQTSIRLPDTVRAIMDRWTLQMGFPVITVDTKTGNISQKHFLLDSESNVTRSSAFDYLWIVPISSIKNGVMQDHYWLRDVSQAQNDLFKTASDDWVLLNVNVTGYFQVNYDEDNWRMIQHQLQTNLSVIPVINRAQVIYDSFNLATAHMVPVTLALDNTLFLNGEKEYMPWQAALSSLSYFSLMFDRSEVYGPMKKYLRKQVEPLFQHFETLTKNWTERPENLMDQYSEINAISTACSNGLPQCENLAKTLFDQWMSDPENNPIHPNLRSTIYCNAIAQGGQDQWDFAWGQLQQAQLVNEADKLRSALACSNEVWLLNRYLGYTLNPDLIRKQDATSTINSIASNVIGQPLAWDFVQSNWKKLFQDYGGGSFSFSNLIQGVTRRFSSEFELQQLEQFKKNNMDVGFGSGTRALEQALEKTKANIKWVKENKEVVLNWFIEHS
Nature of the test: Inhibition of APN from pig kidney microsomes by spectrophotometry. The format is tissue-based.

Test [1] has as its target 72 kDa type IV collagenase (Homo sapiens, UniProt P08253). Nature of the test: Inhibition of MMP2 by spectrophotometry. An outline of the steps:
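Gelatinase A (MMP-2) with an in-house synthesized substrate and inhibitor, all in 50 mmol/L sodium borate pH 8.5, incubated 30 min at 37 °C. 0.03% TNBS then added and incubated a further 20 min. Absorbance read at 450 nm.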

Where a SMILES comes first, the peptide text is derived from it. [ ]: non-standard residue; d: D form. The star is where a group is joined. Arg(NO2) = N=C(NCCC[C@H](N)C(=O)O)N[N+](=O)[O-]; Boc = CC(C)(C)OC(=O)*; Bz = O=C(c1ccccc1)*; NHOH = ON*

Chain of 72 kDa type IV collagenase (P08253 whole entry): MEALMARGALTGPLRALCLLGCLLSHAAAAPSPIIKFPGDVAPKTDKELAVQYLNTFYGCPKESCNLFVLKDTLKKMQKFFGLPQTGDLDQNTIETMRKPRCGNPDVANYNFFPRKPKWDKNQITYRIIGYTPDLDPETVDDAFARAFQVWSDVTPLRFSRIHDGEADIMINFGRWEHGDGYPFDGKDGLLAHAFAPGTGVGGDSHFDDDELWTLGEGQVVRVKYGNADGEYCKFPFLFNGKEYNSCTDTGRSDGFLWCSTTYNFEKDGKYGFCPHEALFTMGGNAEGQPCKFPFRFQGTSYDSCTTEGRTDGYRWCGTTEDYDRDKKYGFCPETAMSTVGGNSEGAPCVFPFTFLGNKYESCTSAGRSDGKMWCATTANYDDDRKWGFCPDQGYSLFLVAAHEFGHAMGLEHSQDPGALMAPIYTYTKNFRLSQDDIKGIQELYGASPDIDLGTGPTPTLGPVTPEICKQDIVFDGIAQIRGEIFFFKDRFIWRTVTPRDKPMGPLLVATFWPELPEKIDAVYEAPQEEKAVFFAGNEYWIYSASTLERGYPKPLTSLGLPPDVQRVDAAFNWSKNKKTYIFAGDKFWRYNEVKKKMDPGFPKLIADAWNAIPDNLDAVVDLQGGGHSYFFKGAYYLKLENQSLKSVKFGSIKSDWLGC

Regarding `NC(=N[N+](=O)[O-])NCCC[C@H](NC(=O)[C@H](Cc1ccccc1)NC(=O)[C@@H]1CCCN1)C(=O)NO` (H-Pro-Phe-[Arg(NO2)]-{NHOH}), the IC50 against Aminopeptidase N was 364 µM; in test [1], 8050 µM.
The matching figures for `CC(C)(C)OC(=O)N1CCC[C@H]1C(=O)N[C@@H](Cc1ccccc1)C(=O)N[C@@H](CCCNC(=N)N[N+](=O)[O-])C(=O)NO` (Boc-Pro-Phe-[Arg(NO2)]-{NHOH}): 1340 µM and 7900 µM.
The matching figures for `CC(C)[C@H](NC(=O)[C@H](Cc1ccccc1)NC(=O)OC(C)(C)C)C(=O)N[C@@H](CCCNC(=N)N[N+](=O)[O-])C(=O)NO` (Boc-Phe-Val-[Arg(NO2)]-{NHOH}): 33.1 µM and 447 µM.
For `CC(C)(C)OC(=O)N1CCC[C@H]1C(=O)N[C@@H](Cc1ccc(O)cc1)C(=O)N[C@@H](CCCNC(=N)N[N+](=O)[O-])C(=O)NO` (Boc-Pro-Tyr-[Arg(NO2)]-{NHOH}) the same measures were 436 µM and 4520 µM.
Take `CC(C)[C@H](NC(=O)[C@@H](N)Cc1ccccc1)C(=O)N[C@@H](CCCNC(N)=N[N+](=O)[O-])C(=O)NO` (H-Phe-Val-[Arg(NO2)]-{NHOH}): the IC50 against Aminopeptidase N was determined as 98.6 µM; in test [1], 3160 µM.
The matching figures for `CC(C)[C@H](NC(=O)OC(C)(C)C)C(=O)N[C@@H](CCCNC(N)=N[N+](=O)[O-])C(=O)NO` (Boc-Val-[Arg(NO2)]-{NHOH}): 201 µM and 3460 µM.
For `CC(C)[C@H](NC(=O)c1ccccc1I)C(=O)N[C@@H](CCCNC(N)=N[N+](=O)[O-])C(=O)NO` the same measures were 6.7 µM and 1780 µM.
In test [1], `CC(C)[C@H](N)C(=O)N[C@@H](CCCNC(N)=N[N+](=O)[O-])C(=O)NO` (H-Val-[Arg(NO2)]-{NHOH}) had an IC50 of 428 µM.
With `CC(C)(C)OC(=O)N1CCC[C@H]1C(=O)N1CCC[C@H]1C(=O)N[C@@H](CCCNC(=N)N[N+](=O)[O-])C(=O)NO` (Boc-Pro-Pro-[Arg(NO2)]-{NHOH}), the IC50 against Aminopeptidase N amounted to 42.1 µM; in test [1] it was 8360 µM.
The matching figures for `CSCC[C@H](NC(=O)OC(C)(C)C)C(=O)N[C@@H](CCCNC(=N)N[N+](=O)[O-])C(=O)NO` (Boc-Met-[Arg(NO2)]-{NHOH}): 132 µM and 1940 µM.
In test [1], `CC(C)C[C@H](N)C(=O)N[C@@H](C)C(=O)N[C@@H](CCCNC(N)=N[N+](=O)[O-])C(=O)NO` (H-Leu-Ala-[Arg(NO2)]-{NHOH}) returned an IC50 of 1710 µM.
For the molecule `CC(C)C[C@H](NC(=O)OC(C)(C)C)C(=O)N[C@@H](CCCNC(N)=N[N+](=O)[O-])C(=O)NO`, the IC50 came to 334 µM on Aminopeptidase N and 5680 µM in test [1].
For `COc1ccc(C(=O)N[C@@H](C)C(=O)N[C@@H](CCCNC(N)=N[N+](=O)[O-])C(=O)NO)cc1` the same measures were 16.3 µM and 8970 µM.
For `CC(C)C[C@H](NC(=O)OC(C)(C)C)C(=O)N[C@@H](C)C(=O)N[C@@H](CCCNC(N)=N[N+](=O)[O-])C(=O)NO` (Boc-Leu-Ala-[Arg(NO2)]-{NHOH}) the same measures were 39.5 µM and 2900 µM.
The matching figures for `N=C(NCCC[C@H](NC(=O)[C@@H]1CCCN1C(=O)[C@@H]1CCCN1)C(=O)NO)N[N+](=O)[O-]` (H-Pro-Pro-[Arg(NO2)]-{NHOH}): 65.2 µM and 8610 µM.
For `CC(C)C[C@H](NC(=O)[C@@H](O)[C@H](N)Cc1ccccc1)C(=O)O` [UBENIMEX], the IC50 in test [1] turned out to be 253 µM.
On the same count and under the same terms, to `CC(C)C[C@H](N)C(=O)NCC(=O)N[C@@H](CCCNC(N)=N[N+](=O)[O-])C(=O)NO` (H-Leu-Gly-[Arg(NO2)]-{NHOH}) belongs 3630 µM.
Regarding `N=C(NCCC[C@H](NC(=O)[C@H](Cc1ccccc1)NC(=O)c1ccc(Cl)cc1Cl)C(=O)NO)N[N+](=O)[O-]`, the IC50 on Aminopeptidase N was 4.3 µM; in test [1] it was 8140 µM.
For `CC(C)C[C@H](NC(=O)[C@H](Cc1ccccc1)NC(=O)OC(C)(C)C)C(=O)N[C@@H](CCCNC(=N)N[N+](=O)[O-])C(=O)NO` (Boc-Phe-Leu-[Arg(NO2)]-{NHOH}) the same measures were 8.4 µM and 407 µM.
The molecule `CSCCC[C@H](N)C(=O)N[C@@H](CCCNC(=N)N[N+](=O)[O-])C(=O)NO` displayed an IC50 in test [1] of 4200 µM.
On to `CC(C)C[C@H](NC(=O)c1ccc(Cl)cc1Cl)C(=O)N[C@@H](CCCNC(N)=N[N+](=O)[O-])C(=O)NO`, for which the IC50 against Aminopeptidase N was determined as 7.2 µM; in test [1] it was 1540 µM.
The matching figures for `CC(C)C[C@H](NC(=O)OC(C)(C)C)C(=O)NCC(=O)N[C@@H](CCCNC(N)=N[N+](=O)[O-])C(=O)NO` (Boc-Leu-Gly-[Arg(NO2)]-{NHOH}): 25.2 µM and 2980 µM.
For `C[C@H](NC(=O)c1ccc(Cl)cc1Cl)C(=O)N[C@@H](CCCNC(N)=N[N+](=O)[O-])C(=O)NO` the same measures were 31.4 µM and 1760 µM.
For `N=C(NCCC[C@H](NC(=O)[C@H](Cc1ccc(O)cc1)NC(=O)[C@@H]1CCCN1)C(=O)NO)N[N+](=O)[O-]` (H-Pro-Tyr-[Arg(NO2)]-{NHOH}) the same measures were 248 µM and 7590 µM.
Take `N=C(NCCC[C@H](NC(=O)[C@H](Cc1ccccc1)NC(=O)c1ccccc1)C(=O)NO)N[N+](=O)[O-]` (Bz-Phe-[Arg(NO2)]-{NHOH}): the IC50 on Aminopeptidase N came out at 4.2 µM; in test [1], 1650 µM.
In test [1], `CC(C)C[C@H](NC(=O)[C@@H](N)Cc1ccccc1)C(=O)N[C@@H](CCCNC(=N)N[N+](=O)[O-])C(=O)NO` (H-Phe-Leu-[Arg(NO2)]-{NHOH}) gave an IC50 of 514 µM.
Consider `CC(C)C[C@H](NC(=O)c1ccccc1Cl)C(=O)N[C@@H](CCCNC(N)=N[N+](=O)[O-])C(=O)NO`, for which the figures for the IC50 (against Aminopeptidase N; in test [1]) were 4.8 µM and 630 µM, respectively.
Take `CC(C)C[C@H](N)C(=O)N[C@@H](CCCNC(=N)N[N+](=O)[O-])C(=O)NO`: in test [1], inhibition was half-maximal at 5310 µM (IC50).
